Assay outcomes deposited in PubChem by Broad Institute.
The list is not random: actives were taken first. Their share in the collection is about 2.6%.
AF4-AF9 inh: blocks AF4 peptide binding to human AF9; inhibition, % at 10 µM; hit rate 0.47% among 350,000; AlphaScreen, biotin-AF4 peptide binding to FLAG-AF9; P42568; AID 651704;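 active means every replicate reaching a set inhibition limit, whatever the replicate mean, cut at about 25% in these data; inconclusive means mean inhibition reaches that limit but some replicates miss it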;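 further: 0% = plate neutral control median and 100% = total signal loss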
INS-1E GSIS act: primary screen for activators of insulin secretion dependent on glucose, INS-1E cells, GLuc reporter luminescence; activation, % at 16.6 µM; hit rate 0.61% among 370,000; INS-1E GLuc reporter insulin secretion, 2-3 h;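 active means lowest replicate activation of at least 40%, so every replicate reaches that level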;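 further: 0% = median of neutral control wells and 100% = median of IBMX positive control wells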
E-sel inducer: induces E-selectin expression in human endothelial cells; activation, % at 7.58 µM; HUVEC E-selectin immunofluorescence imaging; normalized: neutral wells 0, TNF-alpha wells 100; AID 686992; hit rate 0.37% among 260,000; P16581;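 active means mean E-selectin-positive cell signal at least 10% of the positive control, reached in at least 60% of replicates, without over 20% cell loss; inconclusive means no rule given, readout overlaps actives, possibly toxicity-flagged; inactive means the rest, including those meeting only one limit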
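Test system – human umbilical vein endothelial cells (HUVEC), E-selectin induction · Input – 3,000 HUVEC seeded per well · Buffer or medium – EGM-2, gelatin · Compound dosing – single-point compound dose · Detection – immunofluorescence imaging · Measure – percent E-selectin-positive cells · Controls – TNF-alpha high, DMSO low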
rRNA inh HTS: inhibitors of bacterial rRNA selective over humanized ribosomes; E. coli WT GFP vs humanized-ribosome RFP mutants, fluorescence, 24 h; active compounds read low; DMSO median 0, no signal -100; GFP signal change (wild-type ribosome), % (concentration not given with the values); hit rate 1.6% among 350,000; AID 720706;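 active means significant combined selectivity score with lowered wild-type GFP, culture density cut under 30%, mutant RFP and density less affected; inactive means any of these conditions unmet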
RAD54 branch: RAD54 (human) branch migration inhibition; Q92698; RAD54 Holliday junction branch migration, FAM/BHQ fluorescence; inhibition, % at 10.4 µM; hit rate 0.14% among 360,000; AID 602329;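 active means mean normalized replicate activity at least 40 and at least half of replicates scoring 40 or more; inconclusive means only one of the two criteria met; inactive means mean below 40 and under half of replicates reaching 40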;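 further: 0% = median of neutral control wells and 100% = median of positive control wells; inhibitors cause a drop in the FAM fluorescence signal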
Target sequence (Q92698 whole entry, looked up): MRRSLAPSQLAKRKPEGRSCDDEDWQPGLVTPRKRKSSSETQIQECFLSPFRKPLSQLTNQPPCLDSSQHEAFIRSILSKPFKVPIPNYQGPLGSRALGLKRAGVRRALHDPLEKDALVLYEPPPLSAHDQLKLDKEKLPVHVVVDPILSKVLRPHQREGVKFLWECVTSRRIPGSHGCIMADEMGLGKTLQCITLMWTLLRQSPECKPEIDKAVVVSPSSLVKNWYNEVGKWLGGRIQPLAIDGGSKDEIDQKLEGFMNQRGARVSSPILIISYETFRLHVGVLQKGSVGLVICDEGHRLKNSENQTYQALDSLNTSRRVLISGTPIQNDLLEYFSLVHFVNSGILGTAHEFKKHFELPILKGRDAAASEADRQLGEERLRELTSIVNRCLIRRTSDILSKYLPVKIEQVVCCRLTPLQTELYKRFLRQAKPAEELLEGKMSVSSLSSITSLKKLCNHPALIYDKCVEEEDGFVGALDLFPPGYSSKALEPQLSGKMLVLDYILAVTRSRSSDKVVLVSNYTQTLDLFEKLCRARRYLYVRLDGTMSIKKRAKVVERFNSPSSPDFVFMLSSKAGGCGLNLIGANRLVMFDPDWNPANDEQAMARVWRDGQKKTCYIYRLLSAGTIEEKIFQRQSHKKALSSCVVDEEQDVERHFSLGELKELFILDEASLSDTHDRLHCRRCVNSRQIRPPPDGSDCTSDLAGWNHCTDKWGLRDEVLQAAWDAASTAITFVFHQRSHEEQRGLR
RAD52 anneal inh: inhibitors of human RAD52 DNA annealing. inhibition, % at 18.7 µM. AID 651710. P43351. hit rate 0.46% among 360,000. recombinant RAD52 DNA annealing, FRET fluorescence;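 active means every replicate showing at least 50% inhibition; inconclusive means mean inhibition at least 50% but not in every replicate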
Rad54 DNA ctr: binds DNA, flagging false Rad54 inhibitor hits; hit rate 8% among 460; Acridine orange-DNA displacement, fluorescence polarization, 20 min; AID 651673; shares compounds with RAD54 branch; AC50, µM (series often up to 35 µM), for inactives: top-dose activity change, negative = DNA binding;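 active means signal drop giving an AC50 within twice the top valid tested concentration of each sample, actives reach about 35 µM in these data; inactive means activity opposite to expected, plus the rest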;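 further: polarization loss reports compound binding to salmon sperm DNA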
Starred values were filed as active, the others as inactive; i = inactive; ? = inconclusive; . = not tested or not shown.

SMILES	AF4-AF9 inh	INS-1E GSIS act	E-sel inducer	rRNA inh HTS	RAD54 branch	RAD52 anneal inh	Rad54 DNA ctr
Cn1cc(/C=C/C(=O)N2CCCC(C(=O)c3cccc4ccccc34)C2)cn1 (stereo unspecified)	2	.	1	0	-9	2	.
CN1CCN(c2ccc(CNC(=O)C3Cc4c(-c5ccc(Cl)cc5)ccnc4O3)cc2)CC1 (stereo unspecified)	15	.	1	-25	?	43	-11%
CCCNC(=O)N1CC2(CN(C(=O)Cc3cccnc3)C2)c2c([nH]c3cc(OC)ccc23)[C@H]1CO	-7	26	0	3	.	11	.
CN(CC(=O)Nc1ccc(F)cc1)C(=O)Cn1c(=O)oc2ccccc21	0	-11	.	4	18	-34	.
C#CCNC(=O)C1=C[C@H](c2ccc(C#C)cc2)C[C@H](OCCCCO)O1	-2	.	.	.	.	-32	.
C[C@@H]1CN([C@@H](C)CO)C(=O)c2cc(NC(=O)Nc3ccccc3)ccc2O[C@@H](C)CCCCO[C@H]1CN(C)C	-6	6	0	4	11	8	.
COc1ccc(C(=O)Nc2ccc3[nH]ccc3c2)cc1OC	0	12	.	-10	2	-11	.
Cc1ccc(S(=O)(=O)N(C)C[C@@H]2Oc3ccc(NC(=O)CCCN(C)C)cc3C(=O)N([C@@H](C)CO)C[C@@H]2C)cc1	1	1	-3	1	1	10	.
Cc1noc(C)c1S(=O)(=O)Nc1ccc2c(c1)C(=O)N([C@@H](C)CO)C[C@H](C)[C@@H](CN(C)S(=O)(=O)c1ccc(Cl)cc1)OCCCC[C@H](C)O2	5	-9	.	-1	2	-19	.
CCOC(=O)Nc1c2ccccc2nc2ccccc12	7	16	0	-8	57*	16	-13%
CN(C)CCCn1c(SCC(=O)Nc2nc(-c3cccc(Br)c3)cs2)nc2ccccc2c1=O	35*	7	0	-27	?	2	-19%
c1ccc(CCN(Cc2ccccc2)Cc2nc(C3CC3)no2)cc1	-3	2	0	11	.	-21	.
COC(=O)C1=C(C)N(Cc2ccc(C(F)(F)F)cc2)C(=NCc2ccccc2)NC1c1cccc(Cl)c1 (stereo unspecified)	0	.	0	-56	.	-36	.
COc1ccc2c(c1)c1ncn(CCN3CCCCC3)c(=O)c1n2C	.	.	.	.	52*	.	15%
C[C@@H]1CN([C@H](C)CO)C(=O)c2cc(C3=CCCC3)cnc2O[C@H]1CN(C)Cc1ccccc1C(=O)O	-4	27	0	8	-8	10	.
C(CNC1C2CC3CC(C2)CC1C3)CN1CCOCC1 (stereo unspecified)	.	22	2	16	.	4	.
COCC#Cc1ccc2c(c1)O[C@@H](CN(C)C(=O)c1ccccc1)[C@H](C)CN([C@@H](C)CO)S2(=O)=O	1	0	0	-1	-2	4	.
C[C@H]1CN([C@@H](C)CO)C(=O)Cc2cc(NC(=O)CCN3CCOCC3)ccc2O[C@H]1CN(C)Cc1ccccc1	1	0	0	5	0	5	.
OCCN1CCN(c2ncnc3sc(-c4ccccc4)cc23)CC1	1	5	.	-38	?	42	-21%
CN(C)C(CNC(=O)CCCN1C(=O)c2cccc3cccc(c23)C1=O)c1ccccc1 (stereo unspecified)	5	3	0	-8	57*	18	1%
Cn1c(NCCN2CCCC2)nc2cc(-c3ccsc3)sc2c1=O	3	0	0	.	58*	-18	-3%
Cc1cc(NC(=O)CCC(=O)N(c2ccc(F)cc2)C(C(=O)NC2CCCC2)c2ccccc2)no1 (stereo unspecified)	1	12	-1	2	11	-3	.
CCCC(=O)N/C(N)=N/c1nc(C)c2cc(C)ccc2n1	-2	1	0	-8	4	2	.
C[C@@H]1CCCCO[C@@H](CN(C)C(=O)Nc2cccc3ccccc23)[C@H](C)CN([C@H](C)CO)C(=O)c2cc(N(C)C)ccc2O1	22	-18	0	0	-5	42	.
CCN(CC)CCCNC(=O)c1cc2c(-c3ccc(Cl)cc3)nn(C)c2s1	7	6	.	-2	?	45	6%
SMILES	AF4-AF9 inh	INS-1E GSIS act	E-sel inducer	rRNA inh HTS	RAD54 branch	RAD52 anneal inh	Rad54 DNA ctr
Cc1ccccc1-c1ccc(C2[C@@H]3CN(C(=O)C4CCC4)C[C@H]2N3)cc1 (stereo partly specified)	.	8	.	4	.	.	.
C[C@@H]1CCCCO[C@@H](CN(C)Cc2ccncc2)[C@H](C)CN([C@H](C)CO)C(=O)c2cc(NC(=O)C3CCCCC3)ccc2O1	3	-10	0	0	-6	11	.
CC1Cc2cc(S(=O)(=O)N3CCN(c4ccc(Cl)cc4)CC3)ccc2N1C(=O)C1CC1 (stereo unspecified)	1	-50	.	4	-10	-5	.
C=CC(=O)Nc1ccc(N(C)c2ccnc(Nc3ccc(N4CCN(C)CC4)cc3)n2)cc1	60*	-5	.	1	75*	100*	4%
Cc1ccnc(SCC(=O)Nc2sc3c(c2C#N)CCC(C(C)(C)C)C3)n1 (stereo unspecified)	.	.	.	.	?	.	-12%
C[C@@H]1CN([C@H](C)CO)C(=O)Cc2cc(NC(=O)Nc3ccccc3)ccc2O[C@@H]1CN(C)Cc1ccc(Oc2ccccc2)cc1	1	-2	0	4	-2	5	.
Cc1c(CN(C)C)c2c(n1C)C(=O)c1ccc(Br)cc1-2	.	.	.	.	71*	.	i
CCc1nnc(NS(=O)(=O)c2ccc(NC(=S)NC(=O)/C=C/c3ccc(OC)cc3)cc2)s1	.	-15	-1	.	.	.	.
Cc1nc2nc(C)c(C)nc2nc1C	-57	7	1	12	56*	-3	10%
COc1cc(C2Nc3ccccc3C(=O)N2c2ccccc2)c(Br)cc1OCC(=O)O (stereo unspecified)	.	51	0	.	7	.	.
COc1ccccc1Nc1c2ccccc2nc2ccccc12	23	13	3	9	59*	49	3%
O=C(N[C@@H]1C=C[C@@H](CC(=O)N2CCCCC2)O[C@H]1CO)c1ccccn1	-4	8	0	2	-5	-3	.
CCCNC(=O)N1[C@@H]2c3cccc(=O)n3C[C@H]1[C@H](CO)[C@H]2C(=O)N1CCC(Cc2ccccc2)CC1	-3	-5	0	0	-3	-13	.
O=C(NNS(=O)(=O)c1ccccc1)c1cc2cc3ccccc3nc2s1	.	.	0	.	.	.	.
CCOc1ccc2nc(C)cc(Nc3ccc4c(c3)OCCO4)c2c1	.	.	.	.	58*	.	-11%
CC(C)c1ccc(/C=C/C(=O)N2CCOCC2)cc1	0	-7	.	9	-2	-3	.
C[C@H]1CN([C@@H](C)CO)C(=O)Cc2cc(NC(=O)Nc3ccc(F)cc3)ccc2O[C@H]1CN(C)Cc1ccc(C(=O)O)cc1	-3	-6	-4	-1	-2	-9	.
